Results reported in PMC9007260 (Russian Journal of Organic Chemistry, 2022).
Marks after values point to notes of the source that are not given here.

Assays:
[1] = system: coagulation in hemostasis; experiment: Anticoagulant activity, activated partial thromboplastin time; format: biochemical; conditions: value (range), n = 6
Summary of the method: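 APTT was measured turbidimetrically on a hemocoagulometer using centrifuged citrated blood. Change is given as percent of control with a range in parentheses, n = 6. Significance was tested against control and reference drugs at p ≤ 0.05 or p ≤ 0.001.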

[2] = system: collagen-induced platelet aggregation; experiment: Collagen-induced platelet aggregation; format: cell-based
Summary of the method: (§1)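 Citrated blood was centrifuged, and platelet aggregation was recorded on an aggregometer using a published method. Collagen induced the latent period; ADP induced maximum amplitude and aggregation rate. Changes are given as percent of control, n = 6. Significance was tested against control and reference drugs at p ≤ 0.05 or p ≤ 0.001.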

[3] = system: ADP-induced platelet aggregation; experiment: ADP-induced platelet aggregation; format: cell-based; conditions: pro-aggregation activity versus etamsylate
Summary of the method: as §1

Compound | APTT (activated partial thromboplastin time) [1] | Effect on latent period (in words) [2] | Platelet aggregation activity relative to etamsylate [3]
CC(=O)Oc1ccccc1C(=O)O [Acetylsalicylic acid, reference compound] | +1.1 (0.5–1.9)^e percent of control | – | –
C[N+](C)(C)CC(=O)NN=C1C(=O)N(CCn2cnc3c(N)ncnc32)c2ccccc21.[Cl-] [Compound 3a, 2-(2-{1-[2-(6-Amino-9H-purin-9-yl)ethyl]-2-oxo-2,3-dihydro-1H-indol-3-ylidene}hydrazinyl)-N,N,N-trimethyl-2-oxoethan-1-aminium chloride] | +3.7 (2.9–5.4)^e percent of control | – | –
Cc1ccc2c(c1)C(=NNC(=O)C[N+](C)(C)C)C(=O)N2CCn1cnc2c(N)ncnc21.[Cl-] [Compound 3b, 2-(2-{1-[2-(6-Amino-9H-purin-9-yl)ethyl]-5-methyl-2-oxo-2,3-dihydro-1H-indol-3-ylidene}hydrazinyl)-N,N,N-trimethyl-2-oxoethan-1-aminium chloride] | +6.5 (4.9–8.3)^c,e percent of control | – | –
CCc1ccc2c(c1)C(=NNC(=O)C[n+]1ccccc1)C(=O)N2CCn1cnc2c(N)ncnc21.[Cl-] [Compound 3c, 1-[2-(2-{1-[2-(6-Amino-9H-purin-9-yl)ethyl]-5-ethyl-2-oxo-2,3-dihydro-1H-indol-3-ylidene}hydrazinyl)-2-oxoethyl]pyridinium chloride] | +5.3 (4.1–9.6)^c,e percent of control | – | –
Cc1ccc2c(c1)C(=NNC(=O)C[n+]1cccc(C)c1C)C(=O)N2CCn1cnc2c(N)ncnc21.[Br-] [Compound 3d, 1-[2-(2-{1-[2-(6-Amino-9H-purin-9-yl)ethyl]-5-methyl-2-oxo-2,3-dihydro-1H-indol-3-ylidene}hydrazinyl)-2-oxoethyl]-2,3-dimethylpyridinium bromide] | +2.5 (1.8–4.3)^e percent of control | – | –
Cn1c(=O)c2c(ncn2CCN2C(=O)C(=NNC(=O)C[N+](C)(C)C)c3ccccc32)n(C)c1=O.[Cl-] [Compound 4a, 2-[2-(1-{2-[1,3-Dimethyl-2,6-dioxo-2,3-dihydro-1H-purin-7(6H)-yl]ethyl}-2-oxo-2,3-dihydro-1H-indol-3-ylidene)hydrazinyl]-N,N,N-trimethyl-2-oxoethan-1-aminium chloride] | +8.4 (7.3–10.4)^c,e percent of control | – | –
Cc1ccc2c(c1)C(=NNC(=O)C[N+](C)(C)C)C(=O)N2CCn1cnc2c1c(=O)n(C)c(=O)n2C.[Cl-] [Compound 4b, 2-[2-(1-{2-[1,3-Dimethyl-2,6-dioxo-2,3-dihydro-1H-purin-7(6H)-yl]ethyl}-5-methyl-2-oxo-2,3-dihydro-1H-indol-3-ylidene)hydrazinyl]-N,N,N-trimethyl-2-oxoethan-1-aminium chloride] | +7.3 (5.6–9.4)^c,e percent of control | without affecting the latent period | more than twofold
Sodium heparin [reference compound] | +20.3 (19.7–21.4)^d percent of control | – | –
